What is called MIC is the smallest concentration in the dilution series that meets the test's criterion for growth inhibition. By Inhibition is commonly meant the change of the read-out against control, counted positive when it falls. Read a low Inhibition as a response near the control. As usually defined, the inhibition is how much of the control response was suppressed.

One experiment has as its system Escherichia coli. As to the kind of experiment: Antibacterial activity against Escherichia coli ATCC 25922 after 16 to 20 hrs by broth microdilution method. The experiment is classed as functional. The settings on record: Escherichia coli, ATCC 25922. The method in brief: (§1)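 Broth microdilution MIC. Exponentially growing bacteria diluted in sterile liquid medium to a final inoculum of 1 × 10⁴ CFU/mL. Cultured with compound dilutions for 16-20 h; compounds tested at 100, 50, 10 and 1 µg/mL. MIC taken as the concentration giving 100% inhibition of bacterial growth.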
For orientation: In broth dilution the organism is exposed to a series of concentrations in liquid medium.

A further experiment concerns Klebsiella aerogenes. As to the kind of experiment: Antibacterial activity against Enterobacter aerogenes after 16 to 20 hrs by broth microdilution method. The settings on record: Klebsiella aerogenes. The class given is functional. The method in brief:
as §1

The subject of the next experiment is Proteus vulgaris. As to the kind of experiment: Antibacterial activity against Proteus vulgaris ATCC 49132 after 16 to 20 hrs by broth microdilution method. The class given is functional. The gist of the method: as §1
The next experiment concerns Pseudomonas aeruginosa. As to the kind of experiment: Antibacterial activity against Pseudomonas aeruginosa […] after 16 to 20 hrs by broth microdilution method. The settings on record: Pseudomonas aeruginosa, ATCC 13048. The class given is functional. The method in brief: as §1
Experiment [1] has as its system Salmonella typhimurium. As to the kind of experiment: Antibacterial activity against Salmonella Typhimurium after 16 to 20 hrs by broth microdilution method. The class given is functional, Salmonella enterica subsp. enterica serovar Typhimurium. The gist of the method:
as §1

Experiment [2] deals with Staphylococcus epidermidis. As to the kind of experiment: Antibacterial activity against Staphylococcus epidermidis ATCC 14990 after 16 to 20 hrs by broth microdilution method. The class given is functional. The gist of the method:
as §1

Experiment [3] relates to Bacillus subtilis. As to the kind of experiment: Antibacterial activity against Bacillus subtilis ATCC 6633 after 16 to 20 hrs by broth microdilution method. The experiment is classed as functional. The method in brief: as §1
For experiment [4], the system named is Listeria monocytogenes. As to the kind of experiment: Antibacterial activity Listeria monocytogenes ATCC 15313 after 16 to 20 hrs by broth microdilution method. The experiment is classed as functional. The method in brief:
as §1

The subject of experiment [5] is Streptococcus pyogenes. As to the kind of experiment: Antibacterial activity Streptococcus pyogenes ATCC 19615 after 16 to 20 hrs by broth microdilution method. The class given is functional. The method in brief: as §1
The test system of experiment [6] is Streptococcus pneumoniae. As to the kind of experiment: Antibacterial activity Streptococcus pneumoniae ATCC 49619 after 16 to 20 hrs by broth microdilution method. The experiment is classed as functional. The method in brief:
as §1

Experiment [7] concerns Enterococcus faecalis. As to the kind of experiment: Antibacterial activity Enterococcus faecalis ATCC 29212 after 16 to 20 hrs by broth microdilution method. The experiment is classed as functional. The method in brief:
as §1

Experiment [8] concerns Salmonella typhimurium. As to the kind of experiment: Antibacterial activity against Salmonella Typhimurium at 1 ug/ml after 16 to 20 hrs by broth microdilution method. The class given is functional, Salmonella enterica subsp. enterica serovar Typhimurium. The settings on record: Salmonella enterica.
For experiment [9], the system named is Staphylococcus epidermidis. As to the kind of experiment: Antibacterial activity against Staphylococcus epidermidis ATCC 14990 at 1 ug/ml after 16 to 20 hrs by broth microdilution method. The experiment is classed as functional.
Experiment [10] relates to Bacillus subtilis. As to the kind of experiment: Antibacterial activity against Bacillus subtilis ATCC 6633 at 1 ug/ml after 16 to 20 hrs by broth microdilution method. The class given is functional.
For experiment [11], the system named is Listeria monocytogenes. As to the kind of experiment: Antibacterial activity Listeria monocytogenes ATCC 15313 at 1 ug/ml after 16 to 20 hrs by broth microdilution method. The class given is functional.
The subject of experiment [12] is Streptococcus pyogenes. As to the kind of experiment: Antibacterial activity Streptococcus pyogenes ATCC 19615 at 1 ug/ml after 16 to 20 hrs by broth microdilution method. The class given is functional.
Experiment [13] has as its system Streptococcus pneumoniae. As to the kind of experiment: Antibacterial activity Streptococcus pneumoniae ATCC 49619 at 1 ug/ml after 16 to 20 hrs by broth microdilution method. The experiment is classed as functional.
Experiment [14] relates to Enterococcus faecalis. As to the kind of experiment: Antibacterial activity Enterococcus faecalis ATCC 29212 at 1 ug/ml after 16 to 20 hrs by broth microdilution method. The experiment is classed as functional.

`CN[C@H](CC(C)C)C(=O)N[C@H]1C(=O)N[C@@H](CC(N)=O)C(=O)N[C@H]2C(=O)N[C@H]3C(=O)N[C@H](C(=O)N[C@H](C(=O)O)c4cc(O)cc(O)c4-c4cc3ccc4O)[C@H](O)c3ccc(c(Cl)c3)Oc3cc2cc(c3O[C@@H]2O[C@H](CO)[C@@H](O)[C@H](O)[C@H]2O[C@H]2C[C@](C)(N)[C@H](O)[C@H](C)O2)Oc2ccc(cc2Cl)[C@H]1O` [VANCOMYCIN]: the MIC with Escherichia coli, with Klebsiella aerogenes, in the experiment with Proteus vulgaris and in the experiment on Pseudomonas aeruginosa was more than 100 µg/mL in each case. The Inhibition in the experiment on Salmonella typhimurium [1] is 50%; in [2], 50%; in the experiment on Bacillus subtilis [3] it was 50%; in the experiment with Listeria monocytogenes [4], 100%; with Streptococcus pyogenes [5], 100%; with Streptococcus pneumoniae [6], 100%. The Inhibition with Enterococcus faecalis [7] is 100%. The inhibition at 1 µg/mL with Salmonella typhimurium [8] came to 50%; in experiment [9] it was 50%; in the experiment with Bacillus subtilis [10] it was 50%; with Listeria monocytogenes [11] it was 100%; in the experiment on Streptococcus pyogenes [12], 100%; in the experiment with Streptococcus pneumoniae [13] it was 100%. The same compound came in with an inhibition at 1 µg/mL in the experiment with Enterococcus faecalis [14] of 100%.

Values taken from ChEMBL document CHEMBL1146217, “Growth inhibition of Mycobacterium bovis, Mycobacterium tuberculosis and Mycobacterium avium in vitro: effect of 1-beta-D-2'-arabinofuranosyl and 1-(2'-deoxy-2'-fluoro-beta-D-2'-ribofuranosyl) pyrimidine nucleoside analogs” (J Med Chem, 2007).
